Reference: ChEMBL document CHEMBL3739259, “Defining Key Structural Determinants for the Pro-osteogenic Activity of Flavonoids” (J Nat Prod, 2015)
Calls of active or inactive are those of the source. The rule behind the calls is not given here.

Tests used:
MSC [1] = assay: (§1) Induction of osteogenic differentiation in human MSC assessed as increase in ALP activity at 1 uM using p-NPP as substrate after 9 days by colorimetric method relative to control; type: functional
How it was run: (§2)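 ALP read on day 9 in passage-3 bone-marrow hMSCs cultured at high density in Os.D medium. Compound (1, 5 or 10 μM, 0.1% v/v DMSO final) was re-applied on days 0, 3 and 6. Colorimetric p-nitrophenyl phosphate method, normalised to time and cell number (pNP/min/20,000 cells). Expressed as % of untreated control; three independent triplicate experiments; one-way ANOVA versus vehicle.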

[2] = (§3) Induction of osteogenic differentiation in human MSC assessed as increase in ALP activity at 5 uM using p-NPP as substrate after 9 days by colorimetric method relative to control; type: functional; how it was run: as §2
[3] = Induction of osteogenic differentiation in human MSC assessed as increase in ALP activity at 10 uM using p-NPP as substrate after 9 days by colorimetric method relative to control; type: functional; how it was run: as §2
MSC [4] = assay: Induction of osteogenic differentiation in human MSC assessed as increase in ALP activity using p-NPP as substrate after 9 days by colorimetric method; type: functional; how it was run: as §2
[5] = Cytotoxicity against human MSC assessed as cell viability at 1 uM measured on day 1 by alamar blue assay (reference value: 97 to 101%); settings: MSC cells, read-out: Activity
[6] = Cytotoxicity against human MSC assessed as cell viability at 5 uM measured on day 1 by alamar blue assay (reference value: 97 to 101%); settings: MSC cells, read-out: Activity
[7] = Cytotoxicity against human MSC assessed as cell viability at 10 uM measured on day 1 by alamar blue assay (reference value: 97 to 101%); settings: MSC cells, read-out: Activity
[8] = Cytotoxicity against human MSC assessed as cell viability at 1 uM treated for 3 days measured on day 4 by alamar blue assay (reference value: 97 to 100%); settings: MSC cells, read-out: Activity
[9] = Cytotoxicity against human MSC assessed as cell viability at 5 uM treated for 3 days measured on day 4 by alamar blue assay (reference value: 97 to 100%); settings: MSC cells, read-out: Activity
[10] = Cytotoxicity against human MSC assessed as cell viability at 10 uM treated for 3 days measured on day 4 by alamar blue assay (reference value: 97 to 100%); settings: MSC cells, read-out: Activity
[11] = Cytotoxicity against human MSC assessed as cell viability at 1 uM treated for 6 days measured on day 7 by alamar blue assay (reference value: 96 to 101%); settings: MSC cells, read-out: Activity
[12] = Cytotoxicity against human MSC assessed as cell viability at 5 uM treated for 6 days measured on day 7 by alamar blue assay (reference value: 96 to 101%); settings: MSC cells, read-out: Activity
[13] = Cytotoxicity against human MSC assessed as cell viability at 10 uM treated for 6 days measured on day 7 by alamar blue assay (reference value: 96 to 101%); settings: MSC cells, read-out: Activity
[14] = Cytotoxicity against human MSC assessed as […] in cell number at 1 to 10 uM after 9 days by methylene blue staining based microscopy relative to control; settings: 216 h
How it was run: (§4)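 Passage-3 bone-marrow hMSCs, high density in Os.D medium, dosed with 1, 5 or 10 μM compound (0.1% v/v DMSO final) on days 0, 3 and 6 with medium changes. Cell number measured on day 9 by methylene blue proliferation assay. Expressed as % of untreated control; three independent triplicate experiments, mean ± SEM, one-way ANOVA versus vehicle.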

MSC [15] = assay: as §3; type: functional; how it was run: as §2
[16] = Cytotoxicity against human MSC assessed as decrease in cell number at 1 to 10 uM after 9 days by methylene blue staining based microscopy relative to control; settings: 216 h; how it was run: as §4
[17] = Cytotoxicity against human MSC assessed as cell viability at 1 uM measured on day 1 by alamar blue assay (reference value: […] +/- 1%); settings: MSC cells, read-out: Activity
[18] = Cytotoxicity against human MSC assessed as cell viability at 5 uM after 24 hrs measured on day 1 by alamar blue assay (reference value: […] +/- 1%); settings: MSC cells, read-out: Activity
[19] = Cytotoxicity against human MSC assessed as cell viability at 10 uM after 24 hrs measured on day 1 by alamar blue assay (reference value: […] +/- 1%); settings: MSC cells, read-out: Activity
[20] = Cytotoxicity against human MSC assessed as cell viability at 1 uM treated for 3 days measured on day 4 by alamar blue assay (reference value: 100 +/- 1%); settings: MSC cells, read-out: Activity
[21] = Cytotoxicity against human MSC assessed as cell viability at 5 uM treated for 3 days measured on day 4 by alamar blue assay (reference value: 100 +/- 1%); settings: MSC cells, read-out: Activity
[22] = Cytotoxicity against human MSC assessed as cell viability at 10 uM treated for 3 days measured on day 4 by alamar blue assay (reference value: 100 +/- 1%); settings: MSC cells, read-out: Activity
[23] = Cytotoxicity against human MSC assessed as cell viability at 1 uM treated for 6 days measured on day 7 by alamar blue assay (reference value: 98%); settings: MSC cells, read-out: Activity
[24] = Cytotoxicity against human MSC assessed as cell viability at 5 uM treated for 6 days measured on day 7 by alamar blue assay (reference value: 98%); settings: MSC cells, read-out: Activity
[25] = Cytotoxicity against human MSC assessed as cell viability at 10 uM treated for 6 days measured on day 7 by alamar blue assay (reference value: 98%); settings: MSC cells, read-out: Activity
[26] = Decrease in ALP activity in human MSC using p-NPP as substrate at 5 uM after 9 days by colorimetric method relative to control; type: functional; set-up: Activity: scale not given: the % may be the effect or the level left; how it was run: as §2
[27] = Decrease in ALP activity in human MSC using p-NPP as substrate at 10 uM after 9 days by colorimetric method relative to control; type: functional; set-up: Activity: scale not given: the % may be the effect or the level left
How it was run: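 Passage-3 bone-marrow hMSCs from healthy donors, cultured at high density in osteogenic (Os.D) medium; compound given at days 0, 3 and 6 with media change every 3 days, final 0.1% (v/v) DMSO; vehicle, 50 nM calcitriol and untreated controls. Day-9 ALP by para-nitrophenyl phosphate colorimetry, normalised to time and cell number (methylene blue); % of untreated control, 3 independent triplicate experiments ± SEM.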

[28] = as §1; type: functional; how it was run: as §2
[29] = Cytotoxicity against human MSC assessed as decrease in cell number at 10 uM after 9 days by methylene blue staining based microscopy relative to control; settings: 216 h; how it was run: as §4
[30] = Induction of matrix mineralization in human MSC assessed as increase in calcium deposition across cell monolayer at 10 uM after 20 days by Alizarin red S staining based microscopy relative to control; type: functional
[31] = Cytotoxicity against human MSC assessed as decrease in cell number at 5 uM after 9 days by methylene blue staining based microscopy relative to control; settings: 216 h; how it was run: as §4

Row | SMILES | Activity (MSC [1]) | Activity [2] [%] | Activity [3] [%] | viability at 1 day, 1 µM [5] [%] | viability at 1 day, 5 µM [6] [%] | viability at 1 day, 10 µM [7] [%] | viability at 72 h, 1 µM [8] [%] | viability at 72 h, 5 µM [9] [%] | viability at 72 h, 10 µM [10] [%] | viability at 144 h, 1 µM [11] [%] | viability at 144 h, 5 µM [12] [%] | viability at 144 h, 10 µM [13] [%] | viability at 1 day, 1 µM [17] [%] | viability at 24 h, 5 µM [18] [%] | viability at 24 h, 10 µM [19] [%] | viability at 72 h, 1 µM [20] [%] | viability at 72 h, 5 µM [21] [%] | viability at 72 h, 10 µM [22] [%] | viability at 144 h, 1 µM [23] [%] | viability at 144 h, 5 µM [24] [%] | further results
1 | O=c1c(O)c(-c2ccc(O)cc2)oc2cc(O)cc(O)c12 [KAEMPFEROL] | inactive | 237 | 268 | 96 | 104 | 104 | 97 | 98 | 98 | 100 | 100 | 97 |  |  |  |  |  |  |  |  | fold change (FC) [2]: 1.52; fold change (FC) [3]: 1.32; Activity (MSC [4]): Dose-dependent effect; Activity [14]: Toxic
2 | COc1ccc([C@@H]2CC(=O)c3c(O)cc(O)cc3O2)cc1O [HESPERETIN] | inactive |  |  | 102 | 95 | 96 | 98 | 102 | 103 | 97 | 99 | 98 |  |  |  |  |  |  |  |  | Activity (MSC [15]): inactive; fold change (FC) [3]: 1.72; Activity [14]: Toxic
3 | O=C1C[C@@H](c2ccccc2)Oc2cc(O)cc(O)c21 [PINOCEMBRIN] | inactive | 107 | 121 |  |  |  |  |  |  |  |  |  | 109 | 110 | 111 | 94 | 95 | 96 | 96 | 97 | Activity [16]: Non-toxic; viability at 144 h, 10 µM [25]: 98%
4 | O=C(O[C@@H]1Cc2c(O)cc(O)cc2O[C@@H]1c1cc(O)c(O)c(O)c1)c1cc(O)c(O)c(O)c1 [EPIGALOCATECHIN GALLATE] | inactive |  |  | 101 | 98 | 90 | 93 | 91 | 89 | 101 | 101 | 102 |  |  |  |  |  |  |  |  | Activity (MSC [15]): inactive; fold change (FC) [16]: 0.43; Activity [26]: 84%; fold change (FC) [27]: 0.75
5 | COc1ccc(-c2oc3cc(O)cc(O)c3c(=O)c2O)cc1 [KAEMPFERIDE] |  | 237 | 281 |  |  |  |  |  |  |  |  |  | 112 | 112 | 111 | 95 | 95 | 95 | 97 | 98 | Activity [28]: 143%; Activity (MSC [4]): Dose-dependent effect; viability at 144 h, 10 µM [25]: 99%; Activity [29]: Non-toxic; fold change (FC) [30]: 3.17
6 | O=c1c(O)c(-c2cc(O)c(O)c(O)c2)oc2cc(O)cc(O)c12 [MYRICETIN] | inactive |  |  | 100 | 94 | 101 | 97 | 97 | 101 | 97 | 98 | 98 |  |  |  |  |  |  |  |  | Activity [16]: Toxic; fold change (FC) [26]: 0.74; fold change (FC) [27]: 0.62
7 | O=c1cc(-c2cc(O)c(O)c(O)c2)oc2cc(O)cc(O)c12 [TRICETIN] | inactive |  |  |  |  |  |  |  |  |  |  |  | 108 | 106 | 104 | 99 | 95 | 95 | 97 | 94 | Activity [26]: 99%; Activity [27]: 79%; viability at 144 h, 10 µM [25]: 94%; fold change (FC) [29]: 0.47; fold change (FC) [31]: 0.68
